DENV2 CPE: DENV2-induced cell death inhibition; DENV2-infected cells, cytopathic effect rescue, plate reader; CPE inhibition, % at 9.99 µM; 1.7% of 350,000 active; AID 651640; in the data active means CPE inhibition above about 20%, passing the limit was not always enough; inconclusive means no clear call, values can overlap the other calls; tested in BHK-21 cells;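 further: 0% = median of neutral control wells and 100% = median of positive control wells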
S100A4 MyoIIA: blocks human S100A4 binding to myosin IIA peptide | S100A4/TAMRA-MyoIIA peptide fluorescence polarization | inhibition, % at 10.7 µM | AID 652163 | P26447 | 0.14% of 360,000 active;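 active means mean inhibition of at least 70% across replicates, with every replicate also reaching that level; inconclusive means mean inhibition reaches 70% but some replicates fall short; inactive means mean inhibition below 70%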
Target sequence (P26447 whole entry, looked up): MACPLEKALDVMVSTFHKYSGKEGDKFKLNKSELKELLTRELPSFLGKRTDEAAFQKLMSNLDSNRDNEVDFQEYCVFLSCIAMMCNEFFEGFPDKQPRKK
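Test system – S100A4 monomer (human) · Compound – single-point compound testing · Schedule – 5 min incubation before reading · Probe or stimulus – TAMRA-labelled myosin IIA heavy-chain peptide probe, 5 nM · Benchmarks – neutral control DMSO, positive control TFP · Medium – Calcium-containing HEPES buffer, pH 7.2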
PfHsp90 yeast 2: reduces growth (ATP signal) of yeast expressing P. falciparum Hsp90 | S. cerevisiae expressing PfHsp90, BacTiter-Glo ATP, 48 h; yeast lacking PDR1 and PDR3 efflux regulators | 0.32% of 310,000 active | inhibition, % at 9.4 µM;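 active means every replicate shows inhibition above about 80%, whatever the replicate mean, limit read from the data; inconclusive means mean inhibition reaches the set limit but some replicate falls short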;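 further: 0% = DMSO neutral controls and 100% = 20 µM radicicol positive controls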
Cneo AK release: causes C. neoformans cell lysis; AID 651654; adenylate kinase release luminescence, 4 h; normalised: neutral wells 0, clomiphene wells 100; 0.2% of 360,000 active; lysis activity, % at 15 µM;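 active means mean lysis activity across replicates of at least 80%, whatever share of replicates individually reach that level; inactive means mean lysis activity below 80%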
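Test system: log-phase Cryptococcus neoformans yeast cells; Quantity: yeast cell density of 5 × 10^6 cells/mL; Buffer or medium: YPD; Doses: single compound concentration per well; Timing: 4 h at 37 °C static, read 1 h later; Measured by: AK luminescence; Read-out basis: lysis from increased AK signal; Control set: Clomiphene as positive control.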
rRNA inh HTS: inhibitors of bacterial rRNA selective over humanized ribosomes | GFP signal change (wild-type ribosome), % (no concentration beside the values) | E. coli WT GFP vs humanized-ribosome RFP mutants, fluorescence, 24 h; active compounds read low; DMSO median 0, no signal -100 | 1.6% of 350,000 active;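 active means significant combined selectivity score with lowered wild-type GFP, culture density cut under 30%, mutant RFP and density less affected; inactive means any of these conditions unmet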
MLL AF4-AF9 inh: blocks AF4 peptide binding to human AF9. 0.47% of 350,000 active. AlphaScreen, biotin-AF4 peptide binding to FLAG-AF9. AID 651704. inhibition, % at 10 µM. P42568;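 active means every replicate reaching a set inhibition limit, whatever the replicate mean, cut at about 25% in these data; inconclusive means mean inhibition reaches that limit but some replicates miss it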;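 further: 0% = plate neutral control median and 100% = total signal loss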
Target sequence (P42568 whole entry, looked up): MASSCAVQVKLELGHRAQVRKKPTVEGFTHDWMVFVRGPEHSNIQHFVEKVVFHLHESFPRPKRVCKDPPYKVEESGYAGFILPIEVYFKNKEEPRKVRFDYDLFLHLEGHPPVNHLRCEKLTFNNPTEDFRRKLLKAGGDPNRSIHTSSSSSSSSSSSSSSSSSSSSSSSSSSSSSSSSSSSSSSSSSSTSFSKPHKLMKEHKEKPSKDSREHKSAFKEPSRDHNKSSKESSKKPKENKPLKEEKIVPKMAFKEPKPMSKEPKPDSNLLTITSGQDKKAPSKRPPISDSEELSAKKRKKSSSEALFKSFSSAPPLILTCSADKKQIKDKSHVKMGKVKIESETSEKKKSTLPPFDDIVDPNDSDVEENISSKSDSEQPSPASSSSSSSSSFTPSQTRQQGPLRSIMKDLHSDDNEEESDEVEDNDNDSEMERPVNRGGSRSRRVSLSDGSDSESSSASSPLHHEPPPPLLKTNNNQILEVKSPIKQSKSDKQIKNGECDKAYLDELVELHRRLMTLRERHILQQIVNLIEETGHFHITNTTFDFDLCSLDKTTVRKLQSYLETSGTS
HepG2 cytotox: HepG2 cell cytotoxicity. HepG2 viability, ATP luminescence, 72 h. shares compounds with rRNA inh HTS. 30 tested, under 10 active. AID 743480. activity change, negative = cytotoxicity, unspecified at 26 µM;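 active means compounds whose fitted half-maximal signal-loss concentration is at most twice their highest valid dose; inconclusive means flat curve with 30 to 70% signal loss, or poor fit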
AID977621: wild-type E. coli growth inhibition versus H69 humanized strain – H69 mutant RFP, wild-type GFP, cherry-pick, dose response; fluorescence, 24 h; 1,900 tested, under 10 active; AID 977621; activity change, negative = inhibition at 50 µM; shares compounds with rRNA inh HTS;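 active means Wild-type ribosome reporter drop at least double the humanized mutant ribosome reporter drop, growth loss under a set limit; inconclusive means no clear call, values can overlap the other calls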;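 further: wild-type GFP and H69 mutant RFP strains grown together 50/50 in each well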
AID977628: E. coli growth inhibition, wild-type GFP versus h24 humanized RFP strain, dose response, h24 mutant RFP vs wild-type GFP, cherry-pick | shares compounds with rRNA inh HTS | E. coli WT GFP strain growth, fluorescence, 24 h | activity change, negative = inhibition at 50 µM | 1,900 tested, under 10 active | AID 977628;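 active means compound lowering the normal-ribosome reporter at least twice as much as the humanized-ribosome reporter, growth loss under a set limit; inconclusive means no clear call, values can overlap the other calls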;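 further: wild-type GFP and h24 humanized RFP strains co-cultured 1 to 1 per well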
The depositor's hits bear a star; ? = inconclusive; · = no result shown; [ ] = another dose, or the depositor's remark. A selection: hits, their analogues and other compounds. The true share with any hit is near 3.2%.

SMILES | DENV2 CPE | S100A4 MyoIIA | PfHsp90 yeast 2 | Cneo AK release | rRNA inh HTS | MLL AF4-AF9 inh | AID977621 | AID977628 | others
C=CCn1c(C)cc(C(=O)COC(=O)CNC(=O)c2ccccc2)c1C | -1 | 4 | -13 | · | -24* | 4 | -7.8 | ·
C[C@H](CO)N1C[C@H](C)[C@@H](CN(C)C(=O)c2ccccc2)OCCCC[C@H](C)Oc2ccc(NC(=O)Nc3cccc4ccccc34)cc2C1=O | 6 | -11 | · | 1 | -1 | -3 | · | ·
CCCNC(=O)N(C)C[C@@H]1Oc2ncc(C#CC3CCCCC3)cc2C(=O)N([C@H](C)CO)C[C@H]1C | ? | -2 | · | 2 | -1 | -1 | · | ·
COc1ccc(CNc2cc([N+](=O)[O-])ccc2OC)cc1 | -2 | -7 | 16 | 1 | -21* | 13 | -6.4 | ·
Cc1cc(C)cc(N(C(=O)c2nsc(Cl)c2Cl)C(C(=O)NC2CCCC2)c2ccc(O)cc2)c1 (stereo not drawn) | -3 | 1 | 4 | · | -1 | 6 | · | ·
CC(=O)N(C)C[C@H]1Oc2c(cccc2N(C)C)C(=O)N(C)C[C@H]1C | · | · | · | · | 4 | · | · | ·
Cc1ccc(S(=O)(=O)NCCCNc2ccc([N+](=O)[O-])cc2)cc1 | 12 | 2 | 4 | · | -36 | 5 | · | ·
O=C(c1ccc2c3c(cccc13)CC2)N1CCN(c2ncccn2)CC1 | -8 | -1 | 7 | -4 | -28* | 2 | -12 | -6.3
O=C(COC(=O)[C@@H]1CCCN1S(=O)(=O)c1ccccc1F)c1ccccc1 | 6 | -10 | 2 | -1 | -16* | 3 | -6.6 | ?
O=C(Cc1cccc(NC(=O)C2CCN(C(=O)C3CCCCC3)CC2)c1)Nc1cccc(C(=O)N2CCCC2)c1 | ? | -1 | -2 | -2 | -22* | -25 | -19 | ·
CN(CC(=O)Nc1ccccc1Br)c1ncnc2sccc12 | 1 | -4 | 3 | -1 | -8 | 3 | · | ·
COc1ccc(-c2cc(C#N)nc(Cl)n2)cc1 | 0 | -2 | -60 | · | 4 | -2 | · | ·
C[C@@H]1CN([C@@H](C)CO)C(=O)c2cccc(NC(=O)Nc3ccc4c(c3)OCO4)c2O[C@H]1CN(C)Cc1ccc(Cl)c(Cl)c1 | 3 | 13 | · | 0 | -5 | -2 | · | ·
Cc1ccc(NC(=O)C[n+]2cc(-c3ccccc3)n3c2CCC3)c(C)c1 | 4 | 0 | 4 | · | -21* | 1 | ? | ?
COc1ccc(OC)c(Nc2nc(N)c([N+](=O)[O-])c(N3CCOCC3)n2)c1 | -4 | 4 | -4 | -3 | -31* | 5 | ? | ·
CCCC(=O)Nc1cccc(C(=O)Nc2ccccc2OCC)c1 | -4 | -1 | · | · | -27* | -2 | 0.94 | -9
C[C@H](CO)N1C[C@H](C)[C@@H](CN(C)C(=O)Nc2cccc(F)c2)Oc2ncc(C3=CCCC3)cc2C1=O | -2 | 11 | · | -2 | -5 | 1 | · | ·
O=c1c2ccccc2cnn1Cc1n[nH]c(=S)n1C1CC2CCC1C2 (stereo not drawn) | -5 | -2 | -13 | · | -20* | -12 | -3.5 | ·
CCOC(=O)C1=C(C)N(C)C(=S)N(C)C1c1ccc(OC)cc1 (stereo not drawn) | 2 | -1 | · | · | 0 | -1 | · | ·
C[C@@H]1CN([C@@H](C)CO)C(=O)c2cc(C3=CCCCC3)cnc2O[C@H]1CN(C)C(=O)C1CCOCC1 | 2 | -4 | · | 0 | 5 | -1 | · | ·
CC(C)NC(=O)Nc1ccc2c(c1)C(=O)N([C@H](C)CO)C[C@@H](C)[C@@H](CN(C)Cc1ccncc1)OCCCC[C@H](C)O2 | ? | 3 | · | 2 | · | -3 | · | ·
C[C@H](NC(=O)C[C@H]1C[C@H]2c3cc(NC(=O)NC4CCCCC4)ccc3O[C@H]2[C@H](CO)O1)c1ccccc1 | 7 | 4 | · | -4 | 1 | -1 | · | ·
O=C1CSC(c2cccnc2)N1Cc1ccc(Cl)c(Cl)c1 (stereo not drawn) | -2 | -6 | -2 | · | -35* | · | · | -4.8
CC(C)(C)CC(=O)NCCc1csc(-c2ccccc2)n1 | -3 | -2 | 5 | · | -16* | -2 | -3.8 | ?
Cc1cc(C)c(C#N)c(N2CCN(c3ccccc3)CC2)n1 | -2 | -1 | -2 | -9 | -26* | 1 | · | · | HepG2 cytotox=23[12 µM]
SMILES | DENV2 CPE | S100A4 MyoIIA | PfHsp90 yeast 2 | Cneo AK release | rRNA inh HTS | MLL AF4-AF9 inh | AID977621 | AID977628 | others
CNC(=O)C[C@@H]1CC[C@@H]2[C@@H](COc3ccc(NC(=O)Nc4ccc(C)cc4)cc3C(=O)N2C)O1 | -8 | -22 | · | 4 | 2 | -1 | · | ·
O=C(c1ccc(N2CCCCC2)c([N+](=O)[O-])c1)N1CCN(c2ccccn2)CC1 | 0 | 2 | 11 | 1 | -21* | 0 | · | ?
CCN(CC)c1nc(Oc2ccc(C(=O)OC)cc2)nc(N2CCOCC2)n1 | -2 | -4 | -4 | · | -16* | -2 | -7.2 | -16
CO[C@@H]1CN(C)C(=O)c2ccc(NC(=O)NC3CCCCC3)cc2OC[C@@H](C)N(C(=O)NC2CCCCC2)C[C@H]1C | 3 | -2 | · | -2 | -3 | -2 | · | ·
COc1ccccc1CNC(=O)c1ccc(NS(=O)(=O)c2cccs2)cc1 | -5 | 3 | -9 | 0 | 7 | -1 | · | ·
CN(C)C(=O)c1cccc(-c2ccc([C@@H]3[C@@H](CO)N4C(=O)CN(C(=O)C5CCCC5)C[C@@H]34)cc2)c1 | -4 | -7 | · | · | 5 | -1 | · | ·
OCCN1CCN(CC/C=C2/c3ccccc3CSc3ccccc32)CC1 | 6 | 3 | · | 0 | -9 | 12 | · | ·
Cc1cc(C)nc(SCCC(=O)Nc2cccc3ccccc23)n1 | · | · | 10 | 0 | · | · | · | ·
Cc1cc(C)c(OCCNC(=O)c2ccccc2Sc2ccccc2C#N)c(C)c1 | -13 | 3 | -6 | · | -25* | -1 | · | · | HepG2 cytotox=21
COc1cccc(S(=O)(=O)N2CCCCN3[C@H](C2)[C@@H](c2ccc(C#CC(C)C)cc2)[C@@H]3CO)c1 | 11 | 34 | · | -1 | 6 | -7 | 2.2 | -6.3
CCc1nnc(NC(=O)CSc2ncc(-c3ccccc3)[nH]2)s1 | 3 | 1 | 5 | 3 | -20* | -36 | 7.7 | -0.48
CCc1ccc(C(=O)Nc2cccnc2Oc2ccc(Cl)cc2)cc1 | 1 | -3 | -11 | · | -21* | -4 | -8.2 | ·
